Where two headings read alike, the source gives them in different places.
Tests used:
[1] = biological target: T1, H81Q (Homo sapiens, UniProt Q8WWM9, H81Q); experiment: UV-Vis difference spectroscopy titration of ferric cytoglobin; format: binding; conditions: SD, n = 3
How it was run: (§1)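 Ferric globin (5–15 μM) was titrated with imidazole stocks (1–100 mM) to about 100–15000 μM final. Buffer was 100 mM sodium phosphate, pH 7.4, at 25 °C. UV-Vis difference spectra were taken, and the max–min absorbance difference was plotted against ligand. KD came from a 1:1 quadratic binding fit. At least triplicate, with ≥2 protein batches; mean ± SD.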

[2] = biological target: T2, Wild-type Cygb (Homo sapiens, UniProt Q8WWM9); experiment: as above; format: binding; conditions: SD, n = 3
T2 sequence (Q8WWM9 whole entry): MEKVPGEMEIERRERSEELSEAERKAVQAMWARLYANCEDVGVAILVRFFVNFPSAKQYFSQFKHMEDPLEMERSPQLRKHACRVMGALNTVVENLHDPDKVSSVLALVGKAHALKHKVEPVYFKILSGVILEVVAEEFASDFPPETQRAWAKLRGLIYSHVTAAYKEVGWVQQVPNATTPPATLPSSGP
How it was run: as §1

[3] = biological target: T3, H81W (Homo sapiens, UniProt Q8WWM9, H81W); experiment: as above; format: binding; conditions: SD, n = 3
T3 sequence (Q8WWM9 whole entry H81W): as the sequence (Q8WWM9 whole entry) above, with H81W counted along it
How it was run: as §1

[4] = biological target: T4, H81L (Homo sapiens, UniProt Q8WWM9, H81L); experiment: as above; format: binding; conditions: SD, n = 3
T4 sequence (Q8WWM9 whole entry H81L): as the sequence (Q8WWM9 whole entry) above, with H81L counted along it
How it was run: as §1

[5] = biological target: T5, H81A (Homo sapiens, UniProt Q8WWM9, H81A); experiment: as above; format: binding; conditions: SD, n = 3
T5 sequence (Q8WWM9 whole entry H81A): as the sequence (Q8WWM9 whole entry) above, with H81A counted along it
How it was run: as §1

[6] = biological target: T3, H81W; experiment: UV-Vis difference spectroscopy titration of ferric cytoglobin; format: binding; conditions: SD, n = 3; remark: listed apart in the source
[7] = biological target: T5, H81A; experiment: as above; format: binding; conditions: SD, n = 3; remark: listed apart in the source
[8] = biological target: T4, H81L; experiment: as above; format: binding; conditions: SD, n = 3; remark: listed apart in the source
[9] = biological target: T1, H81Q; experiment: as above; format: binding; conditions: SD, n = 3; remark: listed apart in the source
[10] = biological target: T6, K116E (Homo sapiens, UniProt Q8WWM9, K116E); experiment: as above; format: binding; conditions: SD, n = 3
T6 sequence (Q8WWM9 whole entry K116E): as the sequence (Q8WWM9 whole entry) above, with K116E counted along it

[11] = biological target: T2, Wild-type Cygb; experiment: as above; format: binding; conditions: SD, n = 3; remark: listed apart in the source
[12] = biological target: T4, H81L; experiment: UV-Vis difference spectroscopy titration of ferric cytoglobin; format: binding; conditions: SD, n = 3; remark: listed apart in the source
How it was run: (§2)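 Sodium oleate stocks (50 mM in water, −20 °C) were diluted in buffer before use. Ferric globin (5–15 μM) in 100 mM sodium phosphate, pH 7.4, 25 °C was titrated with 200 μM–5 mM stocks to about 60–1500 μM oleate. The max–min difference-spectrum amplitude was plotted against oleate, and KD came from a 1:1 quadratic fit. At least triplicate, with ≥2 protein batches; mean ± SD.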

[13] = biological target: T6, K116E; experiment: as above; format: binding; conditions: SD, n = 3; remark: listed apart in the source
How it was run: as §2

[14] = biological target: T5, H81A; experiment: as above; format: binding; conditions: SD, n = 3; remark: listed apart in the source
How it was run: as §2

[15] = biological target: V105Y (Homo sapiens, UniProt Q8WWM9, V105Y); experiment: as above; format: binding; conditions: SD, n = 3
V105Y, sequence (Q8WWM9 whole entry V105Y): as the sequence (Q8WWM9 whole entry) above, with V105Y counted along it
How it was run: as §2

[16] = biological target: T91D (Homo sapiens, UniProt Q8WWM9, T91D); experiment: as above; format: binding; conditions: SD, n = 3
T91D, sequence (Q8WWM9 whole entry T91D): as the sequence (Q8WWM9 whole entry) above, with T91D counted along it
How it was run: as §2

[17] = biological target: T1, H81Q; experiment: as above; format: binding; conditions: SD, n = 3; remark: listed apart in the source
How it was run: as §2

[18] = biological target: T3, H81W; experiment: as above; format: binding; conditions: SD, n = 3; remark: listed apart in the source
How it was run: as §2

[19] = biological target: R84E (Homo sapiens, UniProt Q8WWM9, R84E); experiment: as above; format: binding; conditions: SD, n = 3
R84E, sequence (Q8WWM9 whole entry R84E): as the sequence (Q8WWM9 whole entry) above, with R84E counted along it
How it was run: as §2

[20] = biological target: L108Q (Homo sapiens, UniProt Q8WWM9, L108Q); experiment: as above; format: binding; conditions: SD, n = 3
L108Q, sequence (Q8WWM9 whole entry L108Q): as the sequence (Q8WWM9 whole entry) above, with L108Q counted along it
How it was run: as §2

[21] = cited from earlier work
[22] = 37°C, 100 mM sodium phosphate, pH 7.4

T1 sequence (Q8WWM9 whole entry H81Q): as the sequence (Q8WWM9 whole entry) above, with H81Q counted along it

c1c[nH]cn1 [Imidazole, imidazole]
Kd [1]: 15.3 ± 11 µM
Kd [2]: 820 ± 150 µM
Kd [3]: 7.3 ± 0.9 µM
Kd [4]: 23.5 ± 4.4 µM
Kd [5]: 10.6 ± 6.2 µM

CCCCCCCC(=O)O [Octanoic acid, octanoic acid, added as sodium octanoate]
Kd [6]: 140 ± 10 µM
Kd [7]: 1.52 ± 0.89 mM
Kd [8]: 950 ± 80 µM
Kd [9]: 250 ± 10 µM
Kd [10]: 185 ± 13 mM
Kd [11]: 1.59 ± 0.74 mM

CCCCCCCC/C=C\CCCCCCCC(=O)O [Oleic acid, oleic acid (18:1 cis-9), added as sodium oleate]
Kd [12]: 36 ± 13 µM
Kd [13]: 62 ± 23 µM
Kd [14]: 24 ± 2 µM
Kd [15]: 4.8 ± 3.2 µM
Kd [16]: 5.7 ± 1.4 µM
Kd [17]: 46 ± 8 µM
Kd [18]: 32 ± 10 µM
Kd [19]: 170 ± 90 µM
Kd [20]: 14 ± 3 µM

Hemoglobin R-State: hemoglobin in the R-state [reference compound]
Nitrite reductase reaction rate constant [21, 22]: 6.0^a M^−1s^−1

Hemoglobin T-State: hemoglobin in the T-state [reference compound]
Nitrite reductase reaction rate constant [21, 22]: 0.12^a M^−1s^−1

Myoglobin F43H/H64A: myoglobin double mutant Phe43(CD1) to His and His64 to Ala [reference compound]
Nitrite reductase reaction rate constant ([21]; Mb values determined at 25°C): 49.8 ± 1.5^c M^−1s^−1

Myoglobin F43H: myoglobin mutant with histidine instead of Phe43(CD1) [reference compound]
Nitrite reductase reaction rate constant ([21]; Mb values determined at 25°C): 1.4 ± 0.1^c M^−1s^−1

Myoglobin H64A: myoglobin distal histidine His64 to Ala mutant [reference compound]
Nitrite reductase reaction rate constant ([21]; Mb values determined at 25°C): 1.8 ± 0.3^b M^−1s^−1

Myoglobin Wild-type: wild-type myoglobin [reference compound]
Nitrite reductase reaction rate constant ([21]; Mb values determined at 25°C): 5.6 ± 0.6^b M^−1s^−1
